Key:
[1] = target: Potassium voltage-gated channel subfamily A member 5 (Homo sapiens) (UniProt P22460); experiment: Inhibition of Kv1.5 potassium channel by whole cell patch clamp
Summary of the method: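 Currents were recorded by whole-cell patch clamp from MEL-C88 cells. Each compound was tested three times at 4–5 concentrations, each experiment on a different cell. IC50 came from a Hill-equation fit of the reduction in area under the current curve.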

[2] = target: Potassium voltage-gated channel subfamily A member 3 (Homo sapiens, UniProt P22001); experiment: Inhibition of Kv1.3 potassium channel expressed in mouse L929 cells by whole cell patch clamp; assay type: cell-based
Potassium voltage-gated channel subfamily A member 3, sequence (P22001 whole entry): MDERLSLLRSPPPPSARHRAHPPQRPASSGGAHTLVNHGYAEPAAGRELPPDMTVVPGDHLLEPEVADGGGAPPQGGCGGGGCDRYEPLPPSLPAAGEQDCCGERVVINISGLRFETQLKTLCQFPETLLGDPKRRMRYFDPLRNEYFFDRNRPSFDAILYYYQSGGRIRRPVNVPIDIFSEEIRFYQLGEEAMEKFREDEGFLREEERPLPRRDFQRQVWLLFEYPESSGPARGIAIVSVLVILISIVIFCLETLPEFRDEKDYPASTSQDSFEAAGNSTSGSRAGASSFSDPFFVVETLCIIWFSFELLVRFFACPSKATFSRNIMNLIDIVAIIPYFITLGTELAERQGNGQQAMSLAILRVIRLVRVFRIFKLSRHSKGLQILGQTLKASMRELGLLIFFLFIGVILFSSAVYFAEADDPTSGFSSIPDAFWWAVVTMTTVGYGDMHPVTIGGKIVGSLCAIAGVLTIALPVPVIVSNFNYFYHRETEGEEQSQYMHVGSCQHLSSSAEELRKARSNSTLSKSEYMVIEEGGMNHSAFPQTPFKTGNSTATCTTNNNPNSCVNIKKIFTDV
Summary of the method: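 Currents were evoked by 500 ms pulses to 40 mV every 45 s. Each compound was run three times at 4–5 concentrations, each on a different cell. IC50 came from a Hill fit of the reduction in area under the current curve.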

[3] = Selectivity for Kv1.3 potassium channel over Kv1.5 potassium channel
[4] = Half life in po dosed rat; assay type: ADME, organism-based; details: in vivo
[5] = Half life in po dosed rhesus monkey; assay type: ADME, organism-based, Macaca mulatta; details: in vivo

Potassium voltage-gated channel subfamily A member 5 (Homo sapiens), sequence (P22460 whole entry): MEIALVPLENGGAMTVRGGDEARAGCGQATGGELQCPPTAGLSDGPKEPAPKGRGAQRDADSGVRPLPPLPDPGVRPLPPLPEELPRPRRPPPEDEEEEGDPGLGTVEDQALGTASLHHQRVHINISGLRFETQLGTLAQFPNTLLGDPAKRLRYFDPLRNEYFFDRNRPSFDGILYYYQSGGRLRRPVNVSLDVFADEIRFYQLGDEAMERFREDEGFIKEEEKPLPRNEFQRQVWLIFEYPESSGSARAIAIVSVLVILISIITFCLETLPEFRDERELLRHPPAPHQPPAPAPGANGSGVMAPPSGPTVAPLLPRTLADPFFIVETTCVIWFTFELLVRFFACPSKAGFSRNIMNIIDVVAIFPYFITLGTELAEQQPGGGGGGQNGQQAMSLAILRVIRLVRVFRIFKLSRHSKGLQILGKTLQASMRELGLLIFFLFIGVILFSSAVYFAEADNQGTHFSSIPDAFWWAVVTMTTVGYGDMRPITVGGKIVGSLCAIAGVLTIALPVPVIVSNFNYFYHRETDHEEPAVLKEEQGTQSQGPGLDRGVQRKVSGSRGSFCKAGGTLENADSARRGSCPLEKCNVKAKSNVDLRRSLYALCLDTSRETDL

## c1ccc(OCCCCOc2cccc3occc23)cc1
[1]
  IC50: 1000 nM
[2]
  IC50: 650 nM

## O=C1c2ccccc2C(=O)c2c(OCCCCOc3ccccc3)cccc21
[1]
  IC50: 10000 nM
[3]
  Ratio IC50 (Kv1.5/Kv1.3): 1.43
[2]
  IC50: 7000 nM

## c1ccc(OCCCCOc2cccc3ccccc23)cc1
[2]
  IC50: 15000 nM

## c1ccc(OCCCCOc2ccnc3ccccc23)cc1
[1]
  IC50: 3500 nM
[3]
  Ratio IC50 (Kv1.5/Kv1.3): < 0.35
[2]
  IC50: > 10000 nM

## O=c1ccc2cc3ccoc3c(OCCCCOc3ccccc3)c2o1
[1]
  IC50: 1000 nM
[2]
  IC50: 1000 nM

## Cn1c(=O)cc(OCCCCOc2ccccc2)c2ccccc21
[1]
  IC50: 1500 nM
[2]
  IC50: 670 nM

## c1ccc(OCCCCOc2ccccc2)cc1
[2]
  IC50: 20000 nM

## COc1cccc2c(=O)c3ccccc3n(CCCCOc3ccccc3)c12
[1]
  IC50: 450 nM
[3]
  Ratio IC50 (Kv1.5/Kv1.3): 2.73
[2]
  IC50: 165 nM

## c1ccc(OCCCCOc2c3ccccc3nc3occc23)cc1
[1]
  IC50: 2000 nM
[3]
  Ratio IC50 (Kv1.5/Kv1.3): 2
[2]
  IC50: 1000 nM

## COc1c2occc2c(OC)c2c(OCCCCOc3ccccc3)cc(=O)oc12
[1]
  IC50: 850 nM
[3]
  Ratio IC50 (Kv1.5/Kv1.3): 1.89
[2]
  IC50: 450 nM

## COc1c2ccoc2c(OCCCCOc2ccccc2)c2oc(=O)cc(C)c12
[1]
  IC50: 280 nM
[3]
  Ratio IC50 (Kv1.5/Kv1.3): 0.88
[2]
  IC50: 318 nM

## COc1cc2nc3occc3c(OCCCCOc3ccccc3)c2cc1OC
[1]
  IC50: 480 nM
[3]
  Ratio IC50 (Kv1.5/Kv1.3): 3.2
[2]
  IC50: 150 nM

## O=c1c(OCCCCOc2ccccc2)c(-c2ccccc2)oc2ccccc12
[1]
  IC50: 10000 nM
[3]
  Ratio IC50 (Kv1.5/Kv1.3): 10
[2]
  IC50: 1000 nM

## c1ccc(OCCCCOc2ncnc3ccccc23)cc1
[1]
  IC50: 25000 nM

## O=c1ccc2c(OCCCCOc3ccccc3)cccc2o1
[1]
  IC50: 520 nM
[3]
  Ratio IC50 (Kv1.5/Kv1.3): 3.47
[2]
  IC50: 150 nM

## c1ccc(OCCCCOC2c3ccccc3Oc3ccccc32)cc1
[1]
  IC50: 15000 nM
[2]
  IC50: 12000 nM

## COc1c2ccoc2cc2oc(=O)ccc12 [BERGAPTEN]
[1]
  IC50: 177000 nM
[3]
  Ratio IC50 (Kv1.5/Kv1.3): 1.75
[2]
  IC50: 101000 nM

## O=c1cc(OCCCCOc2ccccc2)c2ccccc2o1
[1]
  IC50: 1500 nM
[3]
  Ratio IC50 (Kv1.5/Kv1.3): 1.69
[2]
  IC50: 890 nM

## S=c1ccc2c(OCCCCOc3ccccc3)c3ccoc3cc2o1
[1]
  IC50: 380 nM
[3]
  Ratio IC50 (Kv1.5/Kv1.3): 22
[2]
  IC50: 17 nM

## Cc1cc(=O)c2c(OCCCCOc3ccccc3)c3ccoc3cc2o1
[1]
  IC50: 310 nM
[3]
  Ratio IC50 (Kv1.5/Kv1.3): 1.33
[2]
  IC50: 233 nM

## COc1c2occc2c(OCCCCOc2ccccc2)c2c(=O)cc(C)oc12
[1]
  IC50: 2500 nM
[3]
  Ratio IC50 (Kv1.5/Kv1.3): 1.67
[2]
  IC50: 1500 nM

## O=c1ccc2c(OCCCCOc3ccccc3)c3ccoc3cc2o1
[1]
  IC50: 45 nM
[4]
  half-life: 3 h
[5]
  half-life: 6.7 h

## O=c1c2ccccc2n(CCCCOc2ccccc2)c2occc12
[1]
  IC50: 2000 nM
[3]
  Ratio IC50 (Kv1.5/Kv1.3): 2
[2]
  IC50: 1000 nM

## O=c1ccoc2cc3occc3c(OCCCCOc3ccccc3)c12
[1]
  IC50: 200 nM
[2]
  IC50: 170 nM
